Experimental data gathered from unrelated publications.
Compare with care: the assays were run in different laboratories.

| SMILES | system | conditions | measurement | result |
| --- | --- | --- | --- | --- |
| N#C[C@@]12C[C@@H]1[C@@H](n1cnc3c(N[C@@H](C4CCC4)C4CC4)nc(I)nc31)[C@H](O)[C@@H]2O | Caco-2 |  | efflux ratio | 2.76 |
| CC(C(=O)Nc1c(F)cccc1F)N1CCN(c2ccccc2)CC1 (stereo not shown) | female C57BL/6 mouse, plasma | intraperitoneal, 10 mg/kg, single dose | Tmax | 15 min |
| CCN1CCN(Cc2ccc(NC(=O)c3ccc(C)c(NC(=O)c4cncc(-c5cccs5)c4)c3)cc2C(F)(F)F)CC1 | mouse, plasma | intraperitoneal, 10 mg/kg, single dose | Tmax | 30 min |
| Cl.[2H]C([2H])([2H])CC(=O)c1cnc(NC(=O)C2CC2)cc1Nc1cccc(-c2ncn(C([2H])([2H])[2H])n2)c1OC | human, plasma | oral, 10 mg, multiple doses, once daily, fasted | Cmax | 99.5 ng/mL |
| C=CS(=O)(=O)c1ccc(Nc2nc(OCC3CCCCC3)c3nc[nH]c3n2)cc1 | male BALB/c mouse, plasma | intravenous, 20 mg/kg, single dose | Tmax | 4.8 min |
| COc1ccc([C@@H](O)c2cc(-c3ncnc4cc(N5CCOCC5)ccc34)c(F)cc2Cl)nn1 | human, plasma | oral, 150 mg, single dose, patients | Cmax | 1460 ng/mL |
| CNC(=O)n1ccc2cc(Oc3ccnc(NC(=O)c4ccc(C5CCN(CCO)CC5)cc4)c3)c(OCCOC)cc21 | human, plasma | oral, 35 mg, single dose, fasted, healthy volunteers | Cmax | 9.82 ng/mL |
| CC(C)n1c(Nc2cccnc2)nc2cnc(Nc3ccc(N4CCN(C)CC4)cc3)nc21 | male human, plasma | oral, 150 mg, single dose | Cmax | 76.1 ng/mL |
| Cn1cc(Nc2nc(N)nc(-c3cccc(-n4ccc5cc(C6CC6)cc(F)c5c4=O)c3CO)n2)cn1 | human, plasma | oral, 600 mg, single dose, fasted, suspension | Cmax | 5360 ng/mL |
| Cc1c(C(=O)O)ccc2c3n(nc12)[C@@H]1[C@H](C3)N(CC2CC2)[C@@]2(C(=O)Nc3cc(Cl)ccc32)[C@H]1c1cccc(Cl)c1F | female minipig, plasma | intravenous | Vd | 0.94 L/kg |
| CC(=O)N[C@H]1CC[C@H](NC(=O)CN2CCN(c3nncc(-c4ccc(C)cc4)n3)CC2)CC1 | male human, plasma | oral, 100 mg, single dose, fasted | Cmax | 1070 ng/mL |
| CC(C)NCC(O)COc1cccc2ccccc12 (stereo not shown) | Caco-2 | 5 µM, 2 h | efflux ratio | 0.72 |
| CC(C)C[C@H](NC(=O)[C@@H]1COCCCCCC(=O)NCC(=O)N2CCC[C@H]2C(=O)N1)C(=O)[C@@]1(C)CO1 | Caco-2 | 10 µM, 2 h, pH 7.4 | efflux ratio | ~22 |
| CCOc1ccc(N(C)S(=O)(=O)c2cc(Cl)sc2C(=O)Nc2cc(Cl)cc(C(=O)O)c2)cc1OC | male C57BL/6 mouse, brain | intraperitoneal, 10 mg/kg | Tmax | 15 min |
| CN1CC[C@@H](c2c(O)cc(O)c3c(=O)cc(-c4ccc(C(F)(F)F)cc4Cl)oc23)[C@@H]1CO | human, plasma | oral, 50 mg, patients | Cmax | 86.3 ng/mL |
| C[C@H]1O[C@@H](O[C@H]2[C@@H](O)C[C@H](O[C@H]3[C@@H](O)C[C@H](O[C@H]4CC[C@@]5(C)[C@H](CC[C@@H]6[C@@H]5C[C@@H](O)[C@]5(C)[C@@H](C7=CC(=O)OC7)CC[C@]65O)C4)O[C@@H]3C)O[C@@H]2C)C[C@H](O)[C@@H]1O | Caco-2 | 5 µM, 2 h | efflux ratio | 50.7 |
| CCOC(=O)c1cc(Cl)cc(NC(=O)c2sc(Cl)cc2S(=O)(=O)N(C)c2ccc(OCC)c(OC)c2)c1 | male C57BL/6 mouse, brain | intraperitoneal, 10 mg/kg | Tmax | 15 min |
| Cc1c(N(C)C)ccc2cc(C(=O)NS(=O)(=O)c3ccccc3-c3ccccc3)oc12 | Caco-2 | 2 µM, 2 h, pH 7.2 | efflux ratio | 0.7 |
| Nc1ncn([C@H]2C[C@H](O)[C@@H](CO)O2)c(=O)n1 | female C57BL/6 mouse, plasma | intravenous, 0.4 mg/kg | Tmax | 4.98 min |
